Rows were chosen to be rich in hits. Some 9.4% of all compounds tested hit in one or more screens of this group.
Mdm2 MdmX PPI – inhibitors of human Mdm2-MdmX association, primary screen, cell-based, luminescence, split luciferase, SaOS-2, uHTS; inhibition, % at 8 µM; 3% of 330,000 active; SaOS-2 split-luciferase Mdm2/MdmX complementation; AID 485346, 2010; Protein Mdm4 (Homo sapiens) + E3 ubiquitin-protein ligase Mdm2 (Homo sapiens), …;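 active = inhibition of at least 50% at 8 µM in the primary screen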
Target sequence (O15151 whole entry, looked up): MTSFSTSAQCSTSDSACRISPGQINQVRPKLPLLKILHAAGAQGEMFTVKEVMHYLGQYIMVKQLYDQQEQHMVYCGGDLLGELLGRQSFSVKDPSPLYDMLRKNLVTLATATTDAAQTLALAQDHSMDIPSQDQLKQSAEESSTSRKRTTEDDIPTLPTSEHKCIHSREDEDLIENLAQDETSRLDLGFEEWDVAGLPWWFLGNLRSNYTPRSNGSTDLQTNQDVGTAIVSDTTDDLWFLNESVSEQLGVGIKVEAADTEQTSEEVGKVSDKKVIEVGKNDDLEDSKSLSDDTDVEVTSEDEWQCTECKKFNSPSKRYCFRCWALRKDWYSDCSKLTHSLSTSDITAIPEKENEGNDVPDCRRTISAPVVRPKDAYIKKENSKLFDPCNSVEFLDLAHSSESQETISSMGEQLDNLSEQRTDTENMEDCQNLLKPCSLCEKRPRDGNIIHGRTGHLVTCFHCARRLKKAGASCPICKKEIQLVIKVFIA
Target sequence (Q00987 whole entry, looked up): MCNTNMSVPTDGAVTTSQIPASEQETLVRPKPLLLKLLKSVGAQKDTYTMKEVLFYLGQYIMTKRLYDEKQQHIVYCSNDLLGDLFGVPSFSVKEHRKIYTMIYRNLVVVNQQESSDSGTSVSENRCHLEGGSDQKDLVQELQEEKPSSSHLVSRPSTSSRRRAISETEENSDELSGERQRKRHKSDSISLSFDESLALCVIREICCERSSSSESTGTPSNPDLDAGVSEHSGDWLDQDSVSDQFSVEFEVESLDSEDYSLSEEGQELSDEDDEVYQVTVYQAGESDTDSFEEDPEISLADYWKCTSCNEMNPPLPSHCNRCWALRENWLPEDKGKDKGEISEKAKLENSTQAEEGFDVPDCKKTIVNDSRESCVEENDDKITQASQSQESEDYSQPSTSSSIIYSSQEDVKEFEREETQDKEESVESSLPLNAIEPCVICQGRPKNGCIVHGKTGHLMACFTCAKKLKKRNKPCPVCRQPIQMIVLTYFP
Beta apoptosis – inhibitors of cytokine-induced beta cell apoptosis, primary screen, luminescence | INS-1E cytokine-induced death, ATP luminescence, 48 h; percent of positive-control rescue, neutral wells zero | protection from apoptosis, % (concentration not given with the values) | 0.8% of 300,000 active | AID 435005, 2010;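 active = Every replicate reaches about 75%, or at least half do and their mean reaches it too, limit read from the data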;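 also: 0% = cytokine-treated negative control wells and 100% = positive control rescue; higher means more ATP so stronger rescue from cytokine killing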
Lmaj promast – Leishmania major promastigote growth inhibition, primary screen; 9% of 200,000 active; Leishmania major promastigotes, resazurin fluorescence viability; AID 1063, 2008; inhibition, % at 10 µM; in the data active = inhibition above about 50%;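 also: promastigotes grown with compound for 44 hours at 28 °C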
CSC inhib – cancer stem cell viability inhibitors, primary screen, luminescence | cancer stem cell-like cells viability | inhibition, % at 7.5 µM | AID 2717, 2010 | 1.1% of 300,000 active; in the data active = inhibition above about 75%; tested in HMLE shEcad cells
T cruzi inh – inhibitors of intracellular T. cruzi growth, primary screen, luminescence, NIH3T3 host cells. T. cruzi beta-gal in NIH3T3, 90 h. inhibition, % (test concentration not listed). 1.4% of 300,000 active;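 active = mean inhibition across valid replicates above about 55%, limit read from the data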;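 also: signal also drops with host cell toxicity which is not excluded here; 0% = plate median of DMSO wells and 100% = zero luminescence signal; higher percent means less beta-gal luminescence so fewer parasites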
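Incubation – ≥90 h infection period, 3 h prior cell attachment · System – NIH/3T3 fibroblasts plus reporter T. cruzi · Doses – compound pinned at 50 nL/well, DMSO · Read-out basis – percent inhibition of parasite-derived β-gal signal · Signal – luminescent β-galactosidase signal after 60 min lysis · Also added – 5000 T. cruzi trypomastigotes/well · Medium – Low-serum DMEM with 2% FBS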
SKKanGAS inh – S. pyogenes SKKanGAS growth inhibitors in kanamycin, primary screen, streptokinase expression inhibitor project, SKKanGAS strain, BacTiter-Glo luminescence. 6 h. inhibition, % at 7.5 µM. 1.3% of 300,000 active;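 active = mean replicate score, as percent of positive control median, at least 50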;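 also: strain carries kanamycin resistance gene driven by streptokinase promoter and grows in 40 µg/ml kanamycin; loss of luminescence reflects streptokinase promoter inhibition or plain growth inhibition; 0% = median of DMSO wells and 100% = positive control at its reference dose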
Active calls of the source: *; ? = inconclusive; . = no result shown.

SMILES	Mdm2 MdmX PPI	Beta apoptosis	Lmaj promast	CSC inhib	T cruzi inh	SKKanGAS inh
CCc1nnc(NC(=O)c2ccc(-c3ccc(C(C)=O)cc3)o2)s1	-21.4	-0.7	.	2.2	.	.
Cc1ccc(C(=O)OC(C(=O)Nc2ccc(Cl)cc2C(F)(F)F)c2ccccc2)cc1 (stereo unspecified)	-8.5	-7.8	69.0*	.	4.1	2.1
COc1ccc(/C(C)=N/NS(=O)(=O)c2cc(C)ccc2C)c(OC)c1	-4.9	.	17.8	1.9	-1.4	4.2
Cc1ccc(CN2CCN(Cc3cnc(N4CCOCC4)s3)CC2CCO)o1 (stereo unspecified)	-4.5	1.9	-2.8	-4.4	-9.2	-11.6
CC(=O)c1ccccc1NC(=O)c1ccc(N2CCCC2=O)cc1	-16.8	1.2	.	-4.1	2.2	1.0
CC(C)(C)OC(=O)C[C@H]1C/C=C\C[C@@H](CC(=O)N[C@@H](CO)Cc2ccccc2)C(=O)NC[C@H](c2ccccc2)OC1=O	4.7	1.1	.	.	.	.
COc1ccc(C(=O)ON=C2C=C(C)C(=O)C(C)=C2)cc1	45.4	-15.9	100.4*	18.2	32.1	2.8
CCN(CC)CCN(Cc1cc2cc(C)ccc2[nH]c1=O)C(=S)NCc1ccco1	39.5	-1.6	60.9*	-8.1	2.9	3.2
CCn1c(=O)c(C(=O)CN2CCN(S(=O)(=O)c3cc(C)ccc3C)CC2)c(N)n(Cc2ccccc2)c1=O	35.2	-10.1	64.7*	7.0	33.3	8.1
N#C/C(=C(/O)c1cc2ccccc2o1)c1nc2ccccc2s1	-18.6	10.3	.	107.7*	46.0	61.0*
CCN(CC)CCCNC(=O)c1oc2ccc(S(=O)(=O)N3CC(C)CC(C)C3)cc2c1C (stereo unspecified)	46.4	-12.5	.	0.7	56.4*	3.4
CCN1CCN(C(=O)CSc2cc(=O)n(C)c3ccccc23)CC1	39.3	-4.3	1.2	-1.9	2.3	-4.1
CCc1ccccc1NC(=O)/C(C#N)=C/c1ccc(Sc2ccccc2)o1	21.8	1.9	92.9*	30.9	6.6	16.7
COc1ccc(-c2cc(C(=O)N(C)Cc3cccc(OC)c3OC)c3ccccc3n2)cc1OC	48.7	5.0	.	7.3	1.1	25.4
CCC(=O)Nc1ccc(-c2nnc(-c3ccccc3)o2)cc1	14.6	4.7	-2.6	-13.3	56.6*	22.8
Cc1ccc2nc(N(CCCN(C)C)C(=O)c3cc4ccccc4oc3=O)sc2c1	18.5	-8.0	67.2*	.	59.6*	1.3
Cc1ccc(C)c(N2CCN(C(=O)c3ccc(N4CCOCC4)c([N+](=O)[O-])c3)CC2)c1	18.7	7.2	.	48.2	.	5.3
O=C(NC(=S)NCCN1CCOCC1)c1ccccc1Cl	-12.1	-3.1	58.3*	.	4.4	5.3
Cc1cc(S(=O)(=O)N2CCCCC2)ccc1OCC(=O)N1CCOCC1	31.2	-1.9	.	18.5	-4.5	14.5
O=C(CN1CCN(Cc2ccc3c(c2)OCO3)CC1)c1c[nH]c2ccccc12	16.3	-0.5	85.9*	21.6	12.0	3.2
CC1=C(C(=O)OCC(C)C)C(c2cc3c(cc2Br)OCO3)NC(=O)N1C (stereo unspecified)	5.7	-3.0	35.5	-22.6	-2.5	-12.1
COc1cc2c(cc1OC)CN(CCOc1ccc(Br)cc1)CC2	-10.5	-6.1	.	2.6	14.7	-3.6
N#Cc1ccsc1NC(=O)CN1CCCCCC1	0.1	-2.7	58.6*	-2.8	-13.7	0.7
Cc1cc(SCC(=O)NC2CCCC2)nc2ccccc12	30.0	-3.6	.	-13.3	-13.1	-3.1
CN(C)CCN(C(=O)c1ccc(N2C(=O)CCC2=O)cc1)c1nc2cc3c(cc2s1)OCO3	-40.3	0.6	-7.4	7.8	56.7*	-6.5
SMILES	Mdm2 MdmX PPI	Beta apoptosis	Lmaj promast	CSC inhib	T cruzi inh	SKKanGAS inh
CN(C)c1ccnc2sc(C(=O)c3ccc(Br)cc3)c(N)c12	-16.3	4.6	-1.8	26.1	36.7	21.0
C/C(=N/N=C/c1ccc(N(C)C)cc1)c1ccccc1	-82.4	-5.2	80.3*	1.7	-23.6	-1.8
Cc1cccc(CNC(=O)CC2C(=O)NCCN2C2CCCC2)c1 (stereo unspecified)	-23.9	-8.2	.	1.9	17.6	-9.7
CC(OC(=O)c1cc(S(=O)(=O)N(C)c2ccccc2)ccc1Cl)C(=O)Nc1ccc2c(c1)OCCO2 (stereo unspecified)	0.7	.	65.1*	4.3	-1.2	-1.6
Cc1cccc(NC(=O)c2cc(NC(=O)c3ccco3)ccc2Cl)n1	31.1	-2.2	85.3*	-15.6	.	.
N#Cc1ccccc1Oc1ccccc1C=O	10.8	-4.9	57.0*	14.4	-12.1	-0.3
COc1ccc(CCn2c(N)c(C#N)c3nc4ccccc4nc32)cc1OC	7.7	.	91.4*	-13.4	7.6	2.7
CC(NCc1ccccc1Cl)C(=O)Nc1ccc(C#N)cc1 (stereo unspecified)	19.2	-4.9	-2.0	-6.8	-8.8	-4.1
CC(/C=C1\SC(=O)N(CC(=O)Nc2ccc(O)cc2)C1=O)=C\c1ccccc1	10.6	0.1	-1.5	49.6	4.4	?
CC(=O)c1ccc(S(=O)(=O)NC2CC(=O)N(c3ccc(C)c(C)c3)C2)cc1 (stereo unspecified)	11.1	6.5	.	-4.8	-0.5	2.5
O=C(N/N=C/c1ccc([N+](=O)[O-])o1)C1CCCC1	7.7	7.5	.	12.3	71.7*	-7.9
O=c1c2ccc([N+](=O)[O-])cc2ncn1CCOc1ccc(Cl)cc1	-18.6	-6.4	19.5	5.8	63.3*	4.9
O=C(Nc1ccc(Cl)cc1)OCCn1nnnc1C(c1ccccc1Cl)N1CCOCC1 (stereo unspecified)	30.5	0.4	89.8*	.	-45.0	-10.6
COc1ccc(NS(=O)(=O)c2cccc(C(=O)N/N=C/c3cccs3)c2)cc1	13.5	-0.3	52.8*	3.7	-0.2	-2.1
O=C(CN(CCc1ccccc1)C(=O)Cn1nnc(-c2cccs2)n1)NCc1ccco1	26.3	-0.7	5.5	-3.6	16.3	-0.8
COc1ccc(CCNCc2ccc(OCc3ccc(Cl)nc3)c(OC)c2)cc1OC	22.6	2.2	89.9*	6.6	57.0*	-0.3
C=CCCCCCCCCc1nc(=S)[nH][nH]1	-1.3	-17.2	52.8*	24.5	31.0	-3.5
C=CCOC(=O)C1=C(C)NC(=S)NC1/C=C/c1ccccc1 (stereo unspecified)	23.8	7.1	89.2*	.	27.6	-1.0
COc1cccc(C(=O)N2CCN(Cc3ccccn3)CC2)c1	10.7	-6.6	.	-16.2	6.0	-0.8
CCCC(=O)NC(NC(=S)Nc1ccc(S(N)(=O)=O)cc1)C(Cl)(Cl)Cl (stereo unspecified)	-6.0	-6.1	-6.3	-10.0	-9.2	5.5
CN1CCN(C2=Cc3ccccc3Sc3cc(F)c(Cl)cc32)CC1	37.3	4.8	92.5*	40.4	12.3	41.5
CNC(=O)c1ccsc1NC(=O)c1ccc(S(=O)(=O)N2CCCc3ccccc32)cc1	45.8	12.6	99.7*	25.3	56.7*	15.7
CC(=O)N/C(=N/c1nc(C)cc(C)n1)Nc1ccc(C)cc1C	28.4	4.9	.	2.5	26.3	-7.5
COc1ccc(NC(=O)C2CCN(S(=O)(=O)c3cccs3)CC2)cc1OC	-6.7	0.0	.	3.4	.	.
COc1cc2c(cc1OC)CN(c1nc(-c3cccnc3)nc3ccccc13)CC2	2.1	7.2	36.5	-10.4	55.2*	14.8

Assay outcomes (PubChem)
